Calls of active or inactive are those of the source. No cut-off for these calls is given here.
What was measured:
[1] = system: THP-1; test: Antiinflammatory activity in human THP1 cells assessed as inhibition of TPA/ionomycin-induced extracellular IL-1beta level at 5 uM incubated 1 hr prior to TPA/ionomycin challenge measured after 24 hrs by ELISA; assay type: functional, cell-based
Method in brief: (§1)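 THP-1 monocytes (100 000/well) in RPMI-1640 preincubated 1 h with test agent, ethanol ≤0.05%. Stimulated with TPA 40 ng/mL/ionomycin 1 μM (final) for 24 h at 37 °C, 5% CO2. Supernatant kept for extracellular cytokines. Washed cells were lysed in ice-cold RIPA with protease inhibitors for intracellular IL-1β and pro-IL-1β. ELISA read-out; n = 6.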

[2] = system: THP-1; test: Antiinflammatory activity in human THP1 cells assessed as inhibition of TPA/ionomycin-induced intracellular IL-1beta level at 5 uM incubated 1 hr prior to TPA/ionomycin challenge measured after 24 hrs by ELISA; assay type: functional, cell-based; method in brief: as §1
[3] = system: THP-1; test: Antiinflammatory activity in human THP1 cells assessed as inhibition of TPA/ionomycin-induced intracellular proIL-1beta level at 5 uM incubated 1 hr prior to TPA/ionomycin challenge measured after 24 hrs by ELISA; assay type: functional, cell-based; method in brief: as §1
[4] = system: THP-1; test: Antiinflammatory activity in human THP1 cells assessed as inhibition of TPA/ionomycin-induced extracellular TNF-alpha production at 5 uM incubated 1 hr prior to TPA/ionomycin challenge measured after 24 hrs by ELISA; assay type: functional, cell-based; method in brief: as §1
[5] = system: Mus musculus; test: Antiinflammatory activity in Balb/C chronic mouse ear edema model assessed as reduction in TPA-induced edema at 0.9 umol/ear administered topically, bid from day 7 to day 10 measured every day during compound administration relative to control; assay type: functional; set-up: scale not given: the % may be the effect or the level left
Method in brief: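 Male Balb/C mice, 7–9 weeks old, acclimated at least 4 days. 20 μL TPA (125 μg/mL) was applied to inner and outer surfaces of both ears on alternate days from day 0. Test agent at 0.9 μmol/ear in 20 μL ethanol was applied topically to both ears morning and afternoon on days 7–9, with one more dose on day 10 morning. Ear thickness was read with a digital micrometer on days 0–4 and 7–10; means ± SEM, n ≥ 6.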

[6] = system: Mus musculus; test: Antiinflammatory activity in Balb/C chronic mouse ear edema model assessed as reduction in TPA-induced myeloperoxidase accumulation at 0.9 umol/ear administered topically, bid from day 7 to day 10 measured every day during compound administration relative to control; assay type: functional; set-up: scale not given: the % may be the effect or the level left
Method in brief: (§2)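 Chronic TPA ear model in male Balb/C mice: topical dosing at 0.9 μmol/ear in ethanol, twice daily days 7–9 and once on day 10, then euthanasia. 5 mm ear punches were homogenized in 80 mM PBS pH 5.4 with 0.5% HTAB and centrifuged. Supernatant in duplicate was reacted with H2O2 and 18.4 mM tetramethylbenzidine for 3 min at 37 °C. Stopped with sodium acetate pH 3.0; A600 read as neutrophil marker.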

[7] = system: THP-1; test: Cytotoxicity against human THP1 cells assessed as cell viability at 30 uM after 24 hrs by MTS assay; assay type: cell-based; details: thp-1, 24 h
Method in brief: (§3)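 MTS viability: cells at 50 000/well were preincubated 1 h, then serial half-dilutions of test agent were added. After 24 h incubation, MTS reagent was added for 1 h and absorbance read at 492 nm.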

[8] = system: neonatal human epidermal keratinocytes (Homo sapiens); test: Antiinflammatory activity in human NHEK cells assessed as inhibition of TPA/ionomycin-induced IL-8 production at 0.3 to 30 uM incubated for 1 hr prior to TPA/ionomycin challenge measured after 6 to 24 hrs by ELISA
[9] = system: THP-1; test: Antiinflammatory activity in human THP1 cells assessed as inhibition of TPA/ionomycin-induced extracellular IL-1beta level at 30 uM incubated 1 hr prior to TPA/ionomycin challenge measured after 24 hrs by ELISA; assay type: functional; method in brief: as §1
[10] = Cytotoxicity against human NHEK cells assessed as cell viability at 30 uM after 24 hrs by MTS assay; assay type: cell-based; method in brief: as §3
[11] = system: RAW264.7; test: Cytotoxicity against mouse RAW264.7 cells assessed as cell viability at <60 uM after 24 hrs by MTS assay; assay type: cell-based; details: raw264.7, 24 h; method in brief: as §3
[12] = Antiinflammatory activity in human NHEK cells assessed as inhibition of TPA/ionomycin-induced extracellular TNF-alpha production at 3 uM incubated for 1 hr prior to TPA/ionomycin challenge measured after 6 hrs by ELISA; assay type: functional
Method in brief: (§4)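 Primary neonatal keratinocytes (passage ≤3) seeded at 10 000/well for 18 h at 37 °C, 5% CO2, then given fresh medium. Preincubated 1 h with test agent, then stimulated with TPA 40 ng/mL/ionomycin 1 μM. Supernatants taken at 6 and 24 h, centrifuged and stored at −80 °C. Extracellular cytokines measured by ELISA; means ± SEM, n = 6.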

[13] = system: Mus musculus; test: Antiinflammatory activity in Balb/C chronic mouse ear edema model assessed as reduction in TPA-induced redness in ears at 0.9 umol/ear administered topically, bid from day 7 to day 10 measured every day during compound administration relative to control; assay type: functional, organism-based
[14] = system: RAW264.7; test: Antiinflammatory activity in mouse RAW264.7 cells assessed as inhibition of LPS-induced NO production at 3 to 30 uM incubated for 1 hr prior to LPS-challenge measured after 24 hrs by Greiss assay; assay type: functional, cell-based
Method in brief: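 RAW264.7 macrophages (100 000/well) in DMEM preincubated 1 h with test agent at 3 or 30 μM. Stimulated with LPS 1 μg/mL final for 24 h at 37 °C, 5% CO2. Supernatant nitrite measured by Griess reaction (sulfanilic acid and N-naphthylethylenediamine in 5% HCl, 10 min at 37 °C). A540 read against a sodium nitrite standard curve; n = 8.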

[15] = system: THP-1; test: Antiinflammatory activity in human THP1 cells assessed as inhibition of TPA/ionomycin-induced TNF-alpha production at 30 uM incubated 1 hr prior to TPA/ionomycin challenge measured after 24 hrs by ELISA; assay type: functional; method in brief: as §1
[16] = system: neonatal human epidermal keratinocytes (Homo sapiens); test: Antiinflammatory activity in human NHEK cells assessed as inhibition of TPA/ionomycin-induced extracellular TNF-alpha production at 30 uM incubated for 1 hr prior to TPA/ionomycin challenge measured after 6 to 24 hrs by ELISA
[17] = system: Mus musculus; test: Antiinflammatory activity in Balb/C mouse ear edema model assessed as reduction of TPA-induced IL-1beta production at 0.9 umol/ear by ELISA relative to control; assay type: functional; set-up: scale not given: the % may be the effect or the level left
Method in brief: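 Acute TPA ear model in male Balb/C mice, killed 6 h after treatment (0.9 μmol/ear topical). 5 mm ear punches were homogenized in 50 mM Tris-HCl pH 7.4/1 mM EDTA with protease inhibitors, then held 15 min on ice with 1% Triton X-100. Spun at 9500g, 4 °C; supernatant assayed by ELISA. Basal untreated-ear levels were subtracted.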

[18] = system: neonatal human epidermal keratinocytes (Homo sapiens); test: Antiinflammatory activity in human NHEK cells assessed as inhibition of TPA/ionomycin-induced extracellular TNF-alpha production at 3 uM incubated for 1 hr prior to TPA/ionomycin challenge measured after 24 hrs by ELISA
[19] = system: neonatal human epidermal keratinocytes (Homo sapiens); test: Antiinflammatory activity in human NHEK cells assessed as inhibition of TPA/ionomycin-induced IL-1alpha production at 0.3 to 30 uM incubated for 1 hr prior to TPA/ionomycin challenge measured after 6 to 24 hrs by ELISA
[20] = Antiinflammatory activity in human NHEK cells assessed as inhibition of TPA/ionomycin-induced extracellular IL-6 production at 30 uM incubated for 1 hr prior to TPA/ionomycin challenge measured after 6 hrs by ELISA; assay type: functional; method in brief: as §4
[21] = system: THP-1; test: Antiinflammatory activity in human THP1 cells assessed as inhibition of TPA/ionomycin-induced intracellular proIL-1beta level at 30 uM incubated 1 hr prior to TPA/ionomycin challenge measured after 24 hrs by ELISA; assay type: functional; method in brief: as §1
[22] = system: THP-1; test: Antiinflammatory activity in human THP1 cells assessed as inhibition of TPA/ionomycin-induced intracellular IL-1beta level at 30 uM incubated 1 hr prior to TPA/ionomycin challenge measured after 24 hrs by ELISA; assay type: functional; method in brief: as §1
[23] = system: Mus musculus; test: Antiinflammatory activity in Balb/C chronic mouse ear edema model assessed as reduction in TPA-induced flaky appearance in ears at 0.9 umol/ear administered topically, bid from day 7 to day 10 measured every day during compound administration relative to control; assay type: functional, organism-based
[24] = Cytotoxicity against human NHEK cells assessed as cell viability at <60 uM after 24 hrs by MTS assay; assay type: cell-based; method in brief: as §3
[25] = system: Mus musculus; test: Antiinflammatory activity in Balb/C chronic mouse ear edema model assessed as reduction in TPA-induced scaling in ears at 0.9 umol/ear administered topically, bid from day 7 to day 10 measured every day during compound administration relative to control; assay type: functional, organism-based
[26] = system: THP-1; test: Antiinflammatory activity in human THP1 cells assessed as inhibition of TPA/ionomycin-induced extracellular IL-1beta level at 3 uM incubated 1 hr prior to TPA/ionomycin challenge measured after 24 hrs by ELISA; assay type: functional; method in brief: as §1
[27] = system: THP-1; test: Cytotoxicity against human THP1 cells assessed as cell viability at <60 uM after 24 hrs by MTS assay; assay type: cell-based; details: thp-1, 24 h; method in brief: as §3
[28] = system: Mus musculus; test: Antiinflammatory activity in Balb/C chronic mouse ear edema model assessed as reduction in influx of neutrophils at 0.9 umol/ear administered topically, bid from day 7 to day 10 measured every day during compound administration relative to control; assay type: functional, organism-based; method in brief: as §2
[29] = Antiinflammatory activity in human NHEK cells assessed as inhibition of TPA/ionomycin-induced extracellular IL-6 production at 30 uM incubated for 1 hr prior to TPA/ionomycin challenge measured after 24 hrs by ELISA; assay type: functional; method in brief: as §4

## Cc1ccc(S(=O)(=O)/C=C/C#N)cc1
[1]
  inhibition: Active
[2]
  inhibition: Active
[3]
  inhibition: Active
[4]
  inhibition: Active

## CCC(=O)OCC(=O)[C@@]1(OC(=O)CC)[C@@H](C)C[C@H]2[C@@H]3CCC4=CC(=O)C=C[C@]4(C)[C@@]3(F)[C@@H](O)C[C@@]21C [BETAMETHASONE DIPROPIONATE]
[5]
  Activity: 54.2%
[6]
  Activity: 90%

## C[C@]1(CCc2ccoc2)[C@H](COC(=O)c2ccccc2)CC[C@@]2(C)C(C(=O)O)=C[C@H](O)C[C@H]12
[7]
  Activity: Non-toxic
[8]
  inhibition: inactive
[9]
  inhibition at 30 µM: 26.3%
[10]
  Activity: Non-toxic
[11]
  Activity: Non-toxic
[12]
  inhibition at 3 µM: 26.2%
[13]
  Activity: Active
[14]
  inhibition: inactive
[5]
  Activity: 41.1%
[15]
  inhibition at 30 µM: 19.7%
[16]
  inhibition: inactive
[17]
  Activity: 78%
[18]
  inhibition: inactive
[19]
  inhibition: inactive
[20]
  inhibition at 30 µM: 33.2%
[21]
  inhibition at 30 µM: 17%
[22]
  inhibition at 30 µM: 15%
[23]
  Activity: Active
[6]
  Activity: 81.5%
[24]
  Activity: Non-toxic
[25]
  Activity: Active
[26]
  inhibition at 3 µM: 18%
[27]
  Activity: Non-toxic
[28]
  Activity: Active
[29]
  inhibition at 30 µM: 41.5%

Source: ChEMBL document CHEMBL3102701, “Polyandric acid A, a clerodane diterpenoid from the Australian medicinal plant Dodonaea polyandra, attenuates pro-inflammatory cytokine secretion in vitro and in vivo” (J Nat Prod, 2014)
